In ChEMBL document CHEMBL5096236, “Development of Fluorinated Peptoid-Based Histone Deacetylase (HDAC) Inhibitors for Therapy-Resistant Acute Leukemia” (J Med Chem, 2022) one finds IC50, inhibition and Activity data, which are given here for 21 compounds.

In general, IC50 refers to the concentration that inhibits the measured activity by half.

Activity calls are given as the source filed them. The rule behind the calls is not given here.

Assay [1] concerns the target T1, Protein deacetylase HDAC6 (Homo sapiens, UniProt Q9UBN7).
T1 sequence (Q9UBN7 whole entry): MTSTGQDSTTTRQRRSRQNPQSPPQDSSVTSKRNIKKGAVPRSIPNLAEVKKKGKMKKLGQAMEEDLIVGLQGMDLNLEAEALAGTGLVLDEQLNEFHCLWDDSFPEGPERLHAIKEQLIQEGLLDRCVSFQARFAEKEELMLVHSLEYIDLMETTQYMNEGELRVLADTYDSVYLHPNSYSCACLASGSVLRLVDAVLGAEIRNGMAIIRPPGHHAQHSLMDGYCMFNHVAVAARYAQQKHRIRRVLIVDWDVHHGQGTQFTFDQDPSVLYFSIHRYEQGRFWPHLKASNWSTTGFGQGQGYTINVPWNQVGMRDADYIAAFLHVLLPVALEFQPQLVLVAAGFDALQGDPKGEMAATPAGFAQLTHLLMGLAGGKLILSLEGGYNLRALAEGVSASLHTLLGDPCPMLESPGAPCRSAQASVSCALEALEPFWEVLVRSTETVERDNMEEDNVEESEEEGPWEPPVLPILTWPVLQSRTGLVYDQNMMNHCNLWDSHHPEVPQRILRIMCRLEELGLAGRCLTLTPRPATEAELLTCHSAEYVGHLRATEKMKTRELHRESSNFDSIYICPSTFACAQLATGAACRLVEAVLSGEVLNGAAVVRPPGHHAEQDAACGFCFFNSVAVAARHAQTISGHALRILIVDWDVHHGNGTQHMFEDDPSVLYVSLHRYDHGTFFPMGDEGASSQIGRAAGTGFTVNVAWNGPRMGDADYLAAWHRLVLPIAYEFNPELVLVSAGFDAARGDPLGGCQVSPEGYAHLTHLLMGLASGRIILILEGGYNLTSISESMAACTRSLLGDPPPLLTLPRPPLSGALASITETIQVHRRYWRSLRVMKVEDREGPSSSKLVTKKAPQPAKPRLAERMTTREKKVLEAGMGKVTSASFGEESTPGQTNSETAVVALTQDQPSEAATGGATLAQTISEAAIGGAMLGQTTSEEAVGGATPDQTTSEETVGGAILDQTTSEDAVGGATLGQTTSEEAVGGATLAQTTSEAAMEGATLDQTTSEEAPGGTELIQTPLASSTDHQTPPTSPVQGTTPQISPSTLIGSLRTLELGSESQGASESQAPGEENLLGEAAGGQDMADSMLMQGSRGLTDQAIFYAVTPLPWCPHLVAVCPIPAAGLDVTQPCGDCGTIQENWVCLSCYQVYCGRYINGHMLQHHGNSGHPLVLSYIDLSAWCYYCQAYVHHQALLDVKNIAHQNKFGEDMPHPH
Description: Inhibition of recombinant human N-terminal GST-tagged HDAC6 (1 to 1215 residues) expressed in Sf9 insect cells using Z-Lys(Ac)-AMC as fluorogenic substrate incubated for 90 mins by microplate reader analysis.

For assay [2], the target named is Histone deacetylase 1 (Homo sapiens, UniProt Q13547). Description: Inhibition of recombinant human C-terminal FLAG/His-tagged HDAC1 (1 to 482 residues) expressed in Sf9 insect cells using Z-Lys(Ac)-AMC as fluorogenic substrate incubated for 90 mins by microplate reader analysis.
Sequence of Histone deacetylase 1 (Q13547 whole entry, the tested form may be a part): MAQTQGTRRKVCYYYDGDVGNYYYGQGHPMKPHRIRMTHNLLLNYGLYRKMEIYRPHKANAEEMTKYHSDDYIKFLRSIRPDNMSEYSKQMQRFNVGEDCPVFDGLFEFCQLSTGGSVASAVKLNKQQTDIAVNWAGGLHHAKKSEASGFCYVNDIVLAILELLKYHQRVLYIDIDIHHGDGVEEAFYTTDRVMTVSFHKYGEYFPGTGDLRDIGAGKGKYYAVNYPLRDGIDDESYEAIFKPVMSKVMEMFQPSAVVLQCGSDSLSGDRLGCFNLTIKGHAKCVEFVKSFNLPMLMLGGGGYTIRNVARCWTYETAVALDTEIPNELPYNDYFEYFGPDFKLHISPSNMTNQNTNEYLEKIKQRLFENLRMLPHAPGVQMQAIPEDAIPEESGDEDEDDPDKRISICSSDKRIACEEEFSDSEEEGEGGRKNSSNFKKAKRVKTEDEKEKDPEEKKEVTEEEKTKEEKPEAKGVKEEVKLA
For assay [3], the system named is Jurkat. Description: cells. It counts as functional, cell-based. The note with it: Homo sapiens, 72 h.
For assay [4], the system named is HL-60. As to the kind of experiment: cells. The note with it: Homo sapiens, HL-60, 72 h. It counts as functional, cell-based.
In assay [5] the test system is HAL-01. Description: cells. It counts as functional, cell-based. To be noted: Homo sapiens, HAL-01, 72 h.
For assay [6], the target named is T2, Histone deacetylase (Homo sapiens) (UniProt Q13547+O15379+Q9UBN7+Q92769+Q9UQL6+Q8WUI4+Q9BY41+Q96DB2+P56524+Q9UKV0+Q969S8). As to the kind of experiment: Inhibition of HDAC in human HL-60 cells assessed as increase in alpha tubulin acetylation incubated for 24 hrs by immunoblot analysis. It counts as cell-based. To be noted: dose lower […], dose upper 296.0 nM, DDE = dose-dependent effect. In general terms: A western blot detects proteins with antibodies after separation by electrophoresis.

In assay [7] the target is Histone deacetylase 2 (Homo sapiens, UniProt Q92769). Description: Inhibition of recombinant human C-terminal FLAG-tagged HDAC2 (1 to 488 residues) expressed in Sf9 insect cells using Z-Lys(Ac)-AMC as fluorogenic substrate incubated for 90 mins by microplate reader analysis. The procedure, abridged: (§1)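 Compound incubated with ZMAL (Z-Lys(Ac)-AMC; 21.43 μM solution) and enzyme at 37 °C for 90 min. Trypsin (0.4 mg/mL) added, 30 min at 37 °C. […] Duplicates, ≥2 independent experiments. SI = IC50 (HDAC2 or 3)/IC50 (HDAC6).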
Sequence of Histone deacetylase 2 (Q92769 whole entry, the tested form may be a part): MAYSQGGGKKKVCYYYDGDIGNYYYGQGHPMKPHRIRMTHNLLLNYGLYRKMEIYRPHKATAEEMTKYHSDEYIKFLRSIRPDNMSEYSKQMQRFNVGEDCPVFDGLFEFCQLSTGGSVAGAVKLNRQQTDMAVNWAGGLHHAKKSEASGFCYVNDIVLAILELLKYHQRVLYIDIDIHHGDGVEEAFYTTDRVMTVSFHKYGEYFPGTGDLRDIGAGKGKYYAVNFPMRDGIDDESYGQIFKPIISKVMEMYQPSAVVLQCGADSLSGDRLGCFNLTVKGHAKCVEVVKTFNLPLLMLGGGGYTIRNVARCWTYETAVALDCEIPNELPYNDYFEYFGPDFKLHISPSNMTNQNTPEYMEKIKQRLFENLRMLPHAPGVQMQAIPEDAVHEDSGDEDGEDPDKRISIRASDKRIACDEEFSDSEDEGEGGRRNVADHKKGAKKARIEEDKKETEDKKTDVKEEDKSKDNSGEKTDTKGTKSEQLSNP

Assay [8] concerns the target T2, Histone deacetylase (Homo sapiens). As to the kind of experiment: Inhibition of HDAC in human HL-60 cells assessed as increase in Ac-H3 levels incubated for 24 hrs by immunoblot analysis. The note with it: dose lower […], dose upper 296.0 nM, DDE = dose-dependent effect. It counts as cell-based.
Assay [9] deals with HL-60. Description: Synergistic cytotoxicity against human HL-60 cells assessed as increase in synergy score at 0.1 to 2 uM incubated for 72 hrs in presence of DNA methyltransferase inhibitor, decitabine by CellTiter-Glo luminescent assay. To be noted: dose 0.1-2 µM. It counts as functional, cell-based. The method in brief:
(§2)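 AML cells treated 72 h in an 8×8 dose matrix: compound 0.1–2 μM and decitabine 0.25–10 μM, logarithmically spaced. Viability by CellTiter-Glo luminescence. Synergy scored with the ZIP model in SynergyFinder.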
In general terms: Cellular ATP, detected with luciferase, serves as a proxy for viable cell number.

Assay [10] has as its system MOLM-13. As to the kind of experiment: Synergistic cytotoxicity against human MOLM-13 cells assessed as increase in synergy score at 0.1 to 2 uM incubated for 72 hrs in presence of […] inhibitor, decitabine by CellTiter-Glo luminescent assay. It counts as functional, cell-based. The note with it: dose 0.1-2 µM. The procedure, abridged: as §2
For assay [11], the target named is Histone deacetylase 3/Nuclear receptor corepressor 2 (HDAC3/NCoR2) (Homo sapiens, UniProt O15379). Description: Inhibition of C-terminal His-tagged recombinant human HDAC3 (1 to 428 residues)/N-terminal GST-tagged recombinant human NCoR2 (395 to 489 residues) co-expressed in Sf9 cells using Z-Lys(Ac)-AMC as fluorogenic substrate incubated for 90 mins by microplate reader analysis. The procedure, abridged:
as §1

Assay [12] has as its system HL-60. Description: Induction of apoptosis in human HL-60 cells assessed as increase in total apoptotic cells at 1 to 5 uM incubated for 48 hrs by annexin V and propidium iodide staining based flow cytometry analysis. It counts as functional, cell-based. The note with it: dose 1-5 µM. The method in brief:
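HL60 cells (RPMI 1640 GlutaMax, 10-20% FCS, 37°C, 5% CO₂) exposed to compound or control at 1 or 5 μM for 48 h, then stained with annexin V and propidium iodide and analysed by flow cytometry; n=3.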

The target of assay [13] is T2, Histone deacetylase (Homo sapiens). Description: Inhibition of HDAC in human HL-60 cells assessed as increase in Ac-H3 levels at 0.15 uM incubated for 24 hrs in presence of DNA methyltransferase inhibitor, decitabine by immunoblot analysis. It counts as cell-based. The method in brief:
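HL60 cells treated for 24 h with compound alone or combined with decitabine at indicated concentrations. Acetylated H3 detected by immunoblotting.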

The target in assay [14] is Histone deacetylase 4 (Homo sapiens, UniProt P56524). As to the kind of experiment: Inhibition of recombinant human N-terminal GST-tagged/C-terminal His-tagged HDAC4 (627 to 1084 residues) expressed in baculovirus infected Sf9 insect cells using Boc-Lys (trifluoroacetyl)-AMC as substrate incubated for 90 mins by microplate reader analysis. The method in brief:
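HDAC4 enzyme in Tris-HCl pH 8.0 buffer with NaCl, KCl, MgCl₂ and 0.1 mg/mL BSA, max. 1% DMSO. Trypsin (1.0 mg/mL) added, 30 min. Three-parameter log(inhibitor) fit. Duplicates, ≥2 experiments, mean ± SD. SI = IC50 HDAC4/IC50 HDAC6.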

The target in assay [15] is T2, Histone deacetylase (Homo sapiens). Description: Inhibition of HDAC in human HL-60 cells assessed as increase in alpha tubulin acetylation at 6 to 36 uM incubated for 24 hrs by immunoblot analysis. It counts as cell-based. The note with it: dose 6-36 µM.

Sequence of Histone deacetylase 3/Nuclear receptor corepressor 2 (HDAC3/NCoR2) (O15379 whole entry, the tested form may be a part): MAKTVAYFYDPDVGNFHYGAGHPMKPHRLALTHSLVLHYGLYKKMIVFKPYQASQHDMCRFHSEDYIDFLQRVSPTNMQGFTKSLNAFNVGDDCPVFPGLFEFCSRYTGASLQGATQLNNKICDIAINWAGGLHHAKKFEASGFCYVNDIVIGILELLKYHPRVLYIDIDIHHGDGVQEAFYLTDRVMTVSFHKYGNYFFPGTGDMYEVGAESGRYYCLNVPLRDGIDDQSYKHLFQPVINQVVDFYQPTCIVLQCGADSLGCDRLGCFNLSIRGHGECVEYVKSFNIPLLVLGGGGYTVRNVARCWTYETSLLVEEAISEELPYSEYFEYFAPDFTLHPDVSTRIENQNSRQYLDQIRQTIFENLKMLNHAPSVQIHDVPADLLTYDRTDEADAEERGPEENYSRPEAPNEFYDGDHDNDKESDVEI
Sequence of Histone deacetylase 3/Nuclear receptor corepressor 2 (HDAC3/NCoR2) (Q9Y618 whole entry, further chain, the tested form may be a part): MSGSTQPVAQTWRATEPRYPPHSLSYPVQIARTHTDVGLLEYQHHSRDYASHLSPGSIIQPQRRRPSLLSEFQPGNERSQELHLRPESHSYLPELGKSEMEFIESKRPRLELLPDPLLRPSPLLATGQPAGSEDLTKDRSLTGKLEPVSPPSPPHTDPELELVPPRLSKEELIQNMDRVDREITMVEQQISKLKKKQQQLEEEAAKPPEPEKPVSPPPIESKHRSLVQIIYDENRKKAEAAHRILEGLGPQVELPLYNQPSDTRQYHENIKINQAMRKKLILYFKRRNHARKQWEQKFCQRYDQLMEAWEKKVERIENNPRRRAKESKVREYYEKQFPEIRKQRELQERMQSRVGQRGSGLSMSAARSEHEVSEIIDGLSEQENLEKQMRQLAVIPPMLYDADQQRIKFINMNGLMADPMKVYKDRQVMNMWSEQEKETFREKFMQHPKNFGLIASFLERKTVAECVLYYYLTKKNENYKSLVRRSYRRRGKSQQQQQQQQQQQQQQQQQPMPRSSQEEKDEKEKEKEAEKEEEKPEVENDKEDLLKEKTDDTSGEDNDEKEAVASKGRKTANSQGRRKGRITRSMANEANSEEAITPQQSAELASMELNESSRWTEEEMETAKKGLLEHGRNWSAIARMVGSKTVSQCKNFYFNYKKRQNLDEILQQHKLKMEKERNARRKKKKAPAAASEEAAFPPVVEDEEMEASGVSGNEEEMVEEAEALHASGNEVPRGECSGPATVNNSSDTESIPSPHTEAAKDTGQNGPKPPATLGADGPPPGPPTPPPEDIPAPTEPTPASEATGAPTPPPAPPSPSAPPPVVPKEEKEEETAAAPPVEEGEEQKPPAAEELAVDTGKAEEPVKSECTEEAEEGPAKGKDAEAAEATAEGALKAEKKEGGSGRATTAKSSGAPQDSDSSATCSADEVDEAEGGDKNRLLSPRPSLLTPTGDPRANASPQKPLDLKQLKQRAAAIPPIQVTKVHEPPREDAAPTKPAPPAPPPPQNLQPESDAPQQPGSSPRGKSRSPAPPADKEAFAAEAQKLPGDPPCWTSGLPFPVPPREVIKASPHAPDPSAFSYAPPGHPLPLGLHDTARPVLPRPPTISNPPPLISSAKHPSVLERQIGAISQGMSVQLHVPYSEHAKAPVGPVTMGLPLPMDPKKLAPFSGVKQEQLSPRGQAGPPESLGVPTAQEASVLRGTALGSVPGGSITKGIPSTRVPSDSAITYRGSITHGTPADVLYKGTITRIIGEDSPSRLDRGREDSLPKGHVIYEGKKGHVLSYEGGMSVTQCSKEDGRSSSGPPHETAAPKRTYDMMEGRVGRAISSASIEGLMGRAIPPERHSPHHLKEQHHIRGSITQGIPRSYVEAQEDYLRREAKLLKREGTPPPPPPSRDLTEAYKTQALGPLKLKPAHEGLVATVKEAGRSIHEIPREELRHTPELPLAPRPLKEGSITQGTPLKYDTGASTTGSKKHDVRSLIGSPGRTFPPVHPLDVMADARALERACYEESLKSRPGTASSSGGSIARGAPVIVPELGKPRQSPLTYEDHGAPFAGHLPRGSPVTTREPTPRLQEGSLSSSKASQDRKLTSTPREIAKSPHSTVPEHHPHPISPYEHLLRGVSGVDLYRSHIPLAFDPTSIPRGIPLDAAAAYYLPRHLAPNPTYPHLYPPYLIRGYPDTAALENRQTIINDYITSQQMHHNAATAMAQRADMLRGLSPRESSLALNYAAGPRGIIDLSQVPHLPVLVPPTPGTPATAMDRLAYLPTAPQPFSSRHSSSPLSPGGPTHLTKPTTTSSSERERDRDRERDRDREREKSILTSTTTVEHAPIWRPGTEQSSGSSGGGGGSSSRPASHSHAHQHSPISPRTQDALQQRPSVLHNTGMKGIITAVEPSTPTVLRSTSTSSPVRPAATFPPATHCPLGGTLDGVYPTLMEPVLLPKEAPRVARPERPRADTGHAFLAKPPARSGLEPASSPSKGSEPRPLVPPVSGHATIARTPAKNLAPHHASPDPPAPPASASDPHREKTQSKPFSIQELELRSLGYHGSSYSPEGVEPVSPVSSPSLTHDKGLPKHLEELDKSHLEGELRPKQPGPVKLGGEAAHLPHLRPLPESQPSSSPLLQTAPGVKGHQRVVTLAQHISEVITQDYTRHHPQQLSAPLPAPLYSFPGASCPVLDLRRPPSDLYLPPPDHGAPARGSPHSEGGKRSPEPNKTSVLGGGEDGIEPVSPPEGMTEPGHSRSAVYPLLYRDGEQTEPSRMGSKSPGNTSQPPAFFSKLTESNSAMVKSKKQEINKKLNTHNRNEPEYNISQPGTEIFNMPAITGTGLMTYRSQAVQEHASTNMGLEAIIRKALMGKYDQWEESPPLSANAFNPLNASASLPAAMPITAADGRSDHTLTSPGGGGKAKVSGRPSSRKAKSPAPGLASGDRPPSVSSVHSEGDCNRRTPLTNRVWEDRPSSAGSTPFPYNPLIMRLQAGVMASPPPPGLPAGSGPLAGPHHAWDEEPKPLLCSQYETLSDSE
Sequence of Histone deacetylase 4 (P56524 whole entry, the tested form may be a part): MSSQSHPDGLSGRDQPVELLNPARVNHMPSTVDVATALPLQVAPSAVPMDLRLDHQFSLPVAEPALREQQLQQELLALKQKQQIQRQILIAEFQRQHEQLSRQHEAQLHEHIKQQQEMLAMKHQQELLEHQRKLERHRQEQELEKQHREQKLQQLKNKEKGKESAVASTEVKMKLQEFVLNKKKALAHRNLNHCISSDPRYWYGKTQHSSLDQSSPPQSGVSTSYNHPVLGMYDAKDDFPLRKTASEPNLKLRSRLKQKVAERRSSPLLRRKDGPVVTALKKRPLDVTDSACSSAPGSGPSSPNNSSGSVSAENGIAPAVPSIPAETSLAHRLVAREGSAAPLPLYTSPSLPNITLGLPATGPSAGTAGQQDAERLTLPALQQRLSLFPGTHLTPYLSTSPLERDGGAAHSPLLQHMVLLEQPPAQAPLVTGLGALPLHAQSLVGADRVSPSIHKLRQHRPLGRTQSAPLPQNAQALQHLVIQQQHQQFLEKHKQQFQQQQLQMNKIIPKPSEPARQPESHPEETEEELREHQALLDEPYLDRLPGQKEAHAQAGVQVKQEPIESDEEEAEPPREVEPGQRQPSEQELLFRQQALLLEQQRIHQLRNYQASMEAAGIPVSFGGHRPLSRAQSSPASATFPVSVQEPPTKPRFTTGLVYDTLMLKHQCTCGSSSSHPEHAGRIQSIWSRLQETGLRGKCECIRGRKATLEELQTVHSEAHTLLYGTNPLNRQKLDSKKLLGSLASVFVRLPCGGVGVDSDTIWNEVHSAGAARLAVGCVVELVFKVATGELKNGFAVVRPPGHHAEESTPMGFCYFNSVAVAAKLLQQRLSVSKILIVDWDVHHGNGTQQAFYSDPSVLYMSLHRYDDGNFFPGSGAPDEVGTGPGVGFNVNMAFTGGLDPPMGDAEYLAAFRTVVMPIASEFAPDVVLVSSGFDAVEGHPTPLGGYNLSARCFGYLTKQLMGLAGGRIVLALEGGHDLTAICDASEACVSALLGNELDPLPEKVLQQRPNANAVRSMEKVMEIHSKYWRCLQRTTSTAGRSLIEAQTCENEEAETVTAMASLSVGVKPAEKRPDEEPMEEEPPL

For `Cc1ccccc1C(=O)N(CC(=O)NC1CCCCC1)Cc1ccc(C(=O)NO)cc1F`, the IC50 in assay [1] is 18 nM; in assay [2] it was 938 nM.

With `COc1ccccc1C(=O)N(CC(=O)NC(C)(C)C)Cc1ccc(C(=O)NO)cc1`, the IC50 in [1] (sf9) came out at 38 nM; in [2] (sf9) it was 3110 nM.

On to `CN(C)c1ccc(C(=O)N(CC(=O)NC(C)(C)C)Cc2ccc(C(=O)NO)cc2F)cc1`, for which the IC50 worked out at 20 nM in assay [1] and 158 nM in assay [2].

With `CC(C)(C)NC(=O)CN(Cc1ccc(C(=O)NO)cc1F)C(=O)c1ccccc1F`, the IC50 in assay [1] is 26 nM; in assay [2], 1180 nM.

Regarding `CC(C)(C)NC(=O)CN(Cc1ccc(C(=O)NO)cc1F)C(=O)c1ccccc1Cl`, the figures for the half-inhibitory concentration (IC50) in assay [1] and in assay [2] were 21 nM and 3470 nM, respectively.

On to `Cc1cc(C)cc(C(=O)N(CC(=O)NC(C)(C)C)Cc2ccc(C(=O)NO)cc2F)c1`, for which the IC50 in assay [1] was 24 nM; in assay [2], 573 nM.

Regarding `O=C(CN(Cc1ccc(C(=O)NO)cc1F)C(=O)c1ccccc1C(F)(F)F)NC1CCCCC1`, the figures for the half-maximal inhibitory concentration (IC50) in [3] and in assay [2] were above 25000 nM and 1450 nM, respectively.

In the case of `O=C(NO)c1ccc(CC(=O)N(CCO)c2ccccc2)cc1`, the values for the IC50 in assay [4], in assay [5] and in assay [3] were 11300 nM, 13900 nM and 16100 nM, respectively.

For `Cc1cc(C)cc(C(=O)N(CC(=O)NC2CCCCC2)Cc2ccc(C(=O)NO)cc2)c1`, the IC50 in assay [1] stood at 40 nM; in assay [2], 249 nM.

As for `Cc1ccccc1C(=O)N(CC(=O)NC(C)(C)C)Cc1ccc(C(=O)NO)cc1F`, the figures for the half-inhibitory concentration (IC50) in assay [1] and in assay [2] were 27 nM and 1750 nM, respectively.

With `CN(C)c1ccc(C(=O)N(CC(=O)NCc2ccccc2)Cc2ccc(C(=O)NO)cc2F)cc1`, the IC50 in [4] was found to be 218 nM; in assay [7], 14 nM; in [7] (record 2), 14 nM; in [5] it was 375 nM; in [3], 285 nM; in assay [11], 21 nM. Moreover, the IC50 in assay [2] was found to be 13 nM. Further, the inhibition entry in assay [6] and in assay [8] was “Dde” each time. Besides, the result in assay [9], in assay [10] and in assay [12] was Active. Further, the inhibition result in assay [13] is “Active”.

With `COc1ccccc1C(=O)N(CC(=O)NC(C)(C)C)Cc1ccc(C(=O)NO)cc1F`, the 50% inhibitory concentration (IC50) in assay [1] is 17 nM; in assay [5], above 25000 nM; in assay [2], 1750 nM.

`CN(C)c1ccc(C(=O)N(CC(=O)NCc2ccccc2)Cc2ccc(C(=O)NO)cc2)cc1`: the 50% inhibitory concentration (IC50) in assay [1] turned out to be 11 nM; in assay [2] it was 5 nM.

Consider `CC(C)(C)NC(=O)CN(Cc1ccc(C(=O)NO)cc1F)C(=O)c1ccccc1C(F)(F)F`, for which the concentration for half-maximal inhibition (IC50) in assay [1] was 27 nM; in assay [5], above 25000 nM; in [3], above 25000 nM; in assay [2] it was 2330 nM.

As to `CC(C)c1ccccc1C(=O)N(CC(=O)NC(C)(C)C)Cc1ccc(C(=O)NO)cc1F`, the IC50 was 4480 nM in assay [7]; above 10000 nM in assay [14]; above 25000 nM in [5]; above 25000 nM in [3]; 8350 nM in assay [11]; 8010 nM in assay [2]. In addition, the inhibition entry in [15] is “Active”. Further, the result in assay [12] was Active.

Consider `Cc1cc(C)cc(C(=O)N(CC(=O)NCc2ccccc2)Cc2ccc(C(=O)NO)cc2F)c1`, for which the concentration for half-maximal inhibition (IC50) came to 13 nM in assay [1]; 9150 nM in assay [4]; 2750 nM in assay [5]; 6230 nM in assay [3]; 77 nM in assay [2].

As to `O=C(CN(Cc1ccc(C(=O)NO)cc1F)C(=O)c1ccccc1F)NC1CCCCC1`, the half-inhibitory concentration (IC50) in [1] was determined as 18 nM.

With `CN(C)c1ccc(C(=O)N(CC(=O)NC2CCCCC2)Cc2ccc(C(=O)NO)cc2F)cc1`, the half-maximal inhibitory concentration (IC50) in [1] was 16 nM; in assay [2] it was 66 nM.

For `COc1ccccc1C(=O)N(CC(=O)NC1CCCCC1)Cc1ccc(C(=O)NO)cc1F`, the values for the IC50 in assay [1], in [5] and in assay [2] were 20 nM, above 25000 nM and 1500 nM, respectively.

In the case of `Cc1cc(C)cc(C(=O)N(CC(=O)NC2CCCCC2)Cc2ccc(C(=O)NO)cc2F)c1`, the half-inhibitory concentration (IC50) in assay [1] amounted to 20 nM.

Turning to `Cc1ccccc1C(=O)N(CC(=O)NC(C)(C)C)Cc1ccc(C(=O)NO)cc1`, the IC50 in [1] (sf9) was determined as 51 nM; in assay [2] (sf9), 2410 nM.
